These results are taken from PMC2680181 (Journal of medicinal chemistry, 2009).

SMILES strings stand for the structures.

One experiment deals with MIF tautomerase.
Assay: not given
The note with it: covalent inhibitor; cited from earlier work.
Regarding `CC(=O)N=C1C=CC(=O)C=C1` [NAPQI, N-acetyl-p-benzoquinone], the tautomerase inhibitor potency is recorded as 40 µM.

A further experiment addresses T1, MIF tautomerase activity (rhMIF) (Homo sapiens, UniProt P14174).
T1 sequence (P14174 2-115 limits assumed): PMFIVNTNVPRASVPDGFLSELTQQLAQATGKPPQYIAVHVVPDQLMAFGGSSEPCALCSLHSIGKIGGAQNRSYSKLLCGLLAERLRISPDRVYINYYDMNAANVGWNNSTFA
The experiment in a line: Michaelis-Menten analysis of MIF tautomerase with 4-HPP as substrate. It is filed as biochemical. The note with it: Lineweaver-Burk plots, Vmax unchanged.
Take `Cc1ccc2oc(=O)n(Cc3ccccc3)c2c1` [Compound 24]: the “mode of tautomerase inhibition” value is listed as “competitive inhibition”.

For `O=C(c1cc2ccccc2o1)N1CCc2ccccc21` [Compound 23], the “mode of tautomerase inhibition” value is “competitive inhibition”.

Another experiment concerns the target T2, human MIF binding to its receptor, CD74 (Homo sapiens, UniProt P14174).
T2 sequence (P14174 2-115 limits assumed): T1 sequence (P14174 2-115 limits assumed)
Description: MIF-CD74 binding assay. The note with it: NA = measured, but not active.
Turning to `O=C(O)c1cc(-n2cnnc2)ccc1Cl` [Compound 16], the “IC50 (µM) MIF-CD74 binding assay” value is listed as “very weak MIF-CD74 antagonists”.

Consider `CC(=O)Nc1cccc2ccc(-c3cnc4ccccc4c3)nc12` [Compound 28], for which the “IC50 (µM) MIF-CD74 binding assay” value is “inactive”.

For the compound `O=C(O)c1cc(-n2cnnn2)ccc1O` [Compound 15], the “IC50 (µM) MIF-CD74 binding assay” value is “very weak MIF-CD74 antagonists”.

Consider `O=c1c2ccc(F)cc2sn1-c1ccc(Cl)cc1` [Compound 32], for which the “IC50 (µM) MIF-CD74 binding assay” value was “inactive”.

Consider `O=c1oc2c(O)c(O)ccc2cc1-c1nc2ccccc2s1` [Compound 11], for which the “IC50 (µM) MIF-CD74 binding assay” value is “inactive”.

A further experiment has as its target T1, MIF tautomerase activity (rhMIF). The experiment in a line: 4-HPP tautomerase assay. It is filed as biochemical. The settings on record: max inhibition printed in place of IC50. In outline:
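Recombinant human MIF (purified) was pre-incubated with test compound. 4-HPP was dissolved in 50 mM ammonium acetate, pH 6.0, equilibrated to room temperature and stored at 4 °C. At 25 °C, 4-HPP was added to a cuvette of 0.435 M boric acid, pH 6.2, plus the enzyme–compound mix. A305 increase was read over 30–90 s, in triplicate. Compounds spanned a 5000-fold concentration range.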
Turning to `Oc1ccc(/C=C/c2ccc3cccc(O)c3n2)cc1` [Compound 26], the “maximal inhibition in 4-HPP tautomerase assay” value (shortened to “maximal inhibition”) was “max 40%”.

With `O=C(O)c1cccc(-c2cc[nH]n2)c1` [Compound 33], the “maximal inhibition” value is on record as “max 30%”.

For `Oc1ccc2c(c1)oc1ccccc12` [Compound 29], the “maximal inhibition” value is on record as “max 38%”.

The experiment is the same for the next values; noted with them: substrate 4-HPP; NA = measured, but not active.
For the compound `CC(=O)Oc1ccc2nc(-c3cc4ccccc4o3)oc(=O)c2c1` [Compound 17], the “IC50 (µM) 4-HPP tautomerase assay” value is listed as “weak tautomerase inhibitors”.

On to `Oc1ccc(/C=C/c2ccc3cccc(O)c3n2)cc1` [Compound 26], for which the “IC50 (µM) 4-HPP tautomerase assay” value was “weak tautomerase inhibitors”.

Take `COC(=O)C[C@H]1CC(c2ccc(O)cc2)=NO1` (racemic) [Compound 9, (S,R)-3-(4-hydroxyphenyl)-4,5-dihydro-5-isoxazole acetic acid methyl ester, reference compound]: the “IC50 (µM) 4-HPP tautomerase assay” value is “inactive”.

Take `Oc1c(C(Nc2cccc(F)c2)c2ccccn2)ccc2cccnc12` (stereo not drawn) [Compound 18]: the “IC50 (µM) 4-HPP tautomerase assay” value is given as “weak tautomerase inhibitors”.
